The record followed here is paper PMC9424334 (Biomolecules & Therapeutics, 2022).

Assay type in all cases: cell-based, human
Assay [1] deals with DACT family in MM.1S cells. Nature of the assay: Immunoblotting of DACT family expression. The settings on record: 24 h. An outline of the steps: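 Total lysates were prepared in RIPA buffer with protease/phosphatase inhibitors and immunoblotted for DACT1, DACT2 and DACT3, normalised to GAPDH with chemiluminescence detection. Data are mean ± SEM.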
A general note: Immunoblotting shows a protein as a band on a membrane.

Assay [2] deals with cleaved caspase-3 in MM.1S and RPMI8226 cells. Nature of the assay: Immunoblotting for cleaved caspase-3. The settings on record: 1000 nM. In short, it runs like this: (§1)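 Total lysates were made in RIPA buffer with protease/phosphatase inhibitors, quantified by BCA and immunoblotted, with chemiluminescence detection and GAPDH normalisation. Data are mean ± SEM; one-way ANOVA vs control.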

The subject of assay [3] is cyclin D1 and CDK4 in MM.1S and RPMI8226 cells. Kind of assay: Immunoblotting for CDK4 and cyclin D1. The settings on record: MM.1S cells, higher concentration ranges, 24 h. An outline of the steps:
as §1

Assay [4] deals with acetylation of histone H3, H4 and tubulin in MM.1S cells. Kind of assay: Immunoblotting of acetylated proteins. The settings on record: 30-1000 nM, 6 h. In short, it runs like this: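 Histones were extracted afterwards, and acetylation of histone H3, H4 and tubulin was assessed by immunoblotting with chemiluminescence detection.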

Consider `O=C(CCCCCCC(=O)Nc1ccccc1)NO` [SAHA, Suberoylanilide hydroxamic acid], for which, in assay [1] (3000 nM), the “protein expression of DACT3” value is reported as “significantly enhanced”. The “protein expression of DACT1 and DACT2” value in assay [1] is listed as “not altered”. Moreover, the “cleaved caspase-3” value in assay [2] is given as “only marginally increased”. Further, in assay [3], the “expression level of CDK4 and Cyclin D1” value was “reduced”. Moreover, in assay [4], the “acetylation intensity of histone H3 and H4” value was “increased”; the acetylation of tubulin result is on record as “increased”.
